# Hits are enriched below; roughly 2.6% of the tested compounds scored in any of these assays.
# OX1R antag-1 – antagonists of human orexin 1 receptor; O43613; CHO/OX1R cells, Fluo-8 calcium fluorescence, orexin A; inhibition, % at 5 µM; 0.43% of 330,000 active; AID 434989;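 active = inhibition above its plate's threshold, mean inhibition of all tested compounds on the plate plus 3 SD, cut at about 37% in these data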;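 also: 0% = orexin A challenge wells and 100% = SB-334867-A antagonist wells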
# OX1R antag-2 – blocks the human orexin 1 receptor; 1.8% of 330,000 active; inhibition, % at 6.6 µM; AID 485270; O43613; OX1R-expressing cells, FRET antagonist read-out; in the data active = inhibition mostly above about 38%, no sharp cut-off; inactive = mostly below about 40%;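 also: 0% = agonist challenge alone and 100% = reference antagonist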
# V1R ag counter – V1a receptor agonism, counter-screen for OXTR agonists; P37288; CHO-V1R cells, Fluo-8 calcium fluorescence, agonist mode; 0% DMSO, 100% 3 nM vasopressin; activation, % at 3 µM; 0.25% of 320,000 active;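 active = activation above the mean activation of all tested compounds plus 3 SD, per screening run, cut at about 20% in these data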;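 also: signal is peak over basal fluorescence ratio across a 100 second FLIPR read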
# Target sequence (P37288 whole entry, looked up): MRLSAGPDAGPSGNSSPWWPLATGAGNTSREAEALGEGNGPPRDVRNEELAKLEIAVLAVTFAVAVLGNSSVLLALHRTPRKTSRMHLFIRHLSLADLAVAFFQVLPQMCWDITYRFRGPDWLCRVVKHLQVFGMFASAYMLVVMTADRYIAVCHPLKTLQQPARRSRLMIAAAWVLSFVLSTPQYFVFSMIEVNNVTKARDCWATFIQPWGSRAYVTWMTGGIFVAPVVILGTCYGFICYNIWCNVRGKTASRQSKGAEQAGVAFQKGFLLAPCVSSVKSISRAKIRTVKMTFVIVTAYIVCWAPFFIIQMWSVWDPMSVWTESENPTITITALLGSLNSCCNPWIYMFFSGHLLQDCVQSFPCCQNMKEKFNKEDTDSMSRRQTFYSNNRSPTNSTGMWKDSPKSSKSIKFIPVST
# CHO parental Ca – counter-screen: ATP calcium response change in parental CHO cells; parental CHO-K1, ATP-induced calcium, Fluo-8 fluorescence; inhibition, % at 5.6 µM; 0.63% of 330,000 active; AID 463079;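 active = inhibition above that plate's mean sample inhibition plus 3 SD, cut at about 26% in these data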;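 also: 0% = ATP-challenged DMSO wells and 100% = DMSO wells without ATP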
#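 Assay system: parental CHO cells; Read-out basis: percent inhibition of ATP-evoked calcium rise, normalized to controls; Benchmarks: ATP and no-ATP DMSO wells; Compound dosing: single nominal dose of 5.6 µM per compound; Signal: Fluo-8 calcium dye fluorescence; Also added: ATP as calcium-mobilizing challenge; Repeats: singlicate.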
# OXTR potentiator – potentiators of human oxytocin receptor | activation, % at 3 µM | 0.061% of 320,000 active | CHO-OTR cells, Fluo-8 calcium fluorescence, potentiator mode; 0% = oxytocin EC15, 100% = EC100 | P30559 | AID 2445;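 active = activation above that plate's cutoff, the mean activation of tested compounds plus 3 SD, cut at about 6.6% in these data, passing the limit was not always enough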;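 also: 100% uses oxytocin at 75 nM as the full agonist control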
#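 Material: CHO-OTR cells, human receptor; compound dosing: single dose, 3.0 µM nominal final compound concentration; schedule: 6 min compound pre-incubation at room temperature, 100 s kinetic read; measured by: kinetic Fluo-8 calcium fluorescence; read-out basis: % activation vs EC15 and EC100 oxytocin; controls: EC15 oxytocin alone as 0%, 75 nM oxytocin as 100%; replicates: singlicate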
# OXTR agonist – activates the human oxytocin receptor; P30559; CHO-OTR cells, Fluo-8 calcium fluorescence; normalized: DMSO 0%, oxytocin 100%; activation, % at 3 µM; 0.32% of 320,000 active; AID 2435;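 active = activation above the mean of all tested compounds plus 3 SD, cutoff set per screening run, cut at about 20% in these data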;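 also: peak over basal fluorescence ratio from a 100 s FLIPR kinetic read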
# Numbers without * were called inactive; . = not tested or not shown.
SMILES,OX1R antag-1,OX1R antag-2,V1R ag counter,CHO parental Ca,OXTR potentiator,OXTR agonist
CC(=O)c1cccc(NC(=O)c2ccc(-c3ccccc3[N+](=O)[O-])o2)c1,-6.9,68.8*,10.7,-26.0,-9.0,10.3
CCCCC(CC)C(=O)Nc1ncc([N+](=O)[O-])s1 (stereo not given),24.7,36.4,10.1,38.2*,-13.1,7.6
CC(C(Sc1ccccc1N)c1ccccc1)[N+](=O)[O-] (stereo not given),-7.7,15.0,-0.4,-4.6,-3.1,-0.9
O=C1OC(CO)CN1Cc1ccccc1 (stereo not given),1.4,-10.4,0.3,-5.7,-4.1,0.7
Cc1ccc(S(=O)(=O)NCCNS(=O)(=O)c2ccccc2Br)cc1,-9.3,10.6,.,-6.7,.,.
CCC(Oc1ccccc1)C(=O)N1CCN(S(=O)(=O)c2ccccc2)CC1 (stereo not given),-20.2,8.3,0.3,-20.7,-4.0,1.0
COC(=O)c1ccc(CSc2nc3ccccc3c(=O)n2Cc2ccco2)o1,50.1*,14.5,9.9,37.2*,-8.9,1.5
COc1ccc(OC)c(N(CC(=O)NCCSCc2ccc(C)cc2)S(C)(=O)=O)c1,-22.4,10.6,1.6,-19.6,-18.4,-1.2
Cc1ccc(C(C)NC(=S)NCc2ccc(F)cc2)cc1C (stereo not given),-14.6,5.0,6.1,-1.1,-11.4,2.8
C/C(=N\NC(=O)CCc1c[nH]c2ccccc12)c1ccc([N+](=O)[O-])cc1,-9.4,59.5*,3.6,0.1,-9.6,4.3
COc1ccc(C(=O)NCCOc2ccccc2)cc1S(=O)(=O)N1CCOCC1,-14.9,6.0,0.7,-13.1,-1.2,0.0
COc1ccc(CCC(=O)N2CCN(c3ccc([N+](=O)[O-])cc3)CC2)cc1OC,-16.4,13.5,7.9,11.5,-11.4,3.1
O=C(NNS(=O)(=O)c1cc(Cl)cc(Cl)c1)c1sccc1-n1cccc1,-0.5,69.4*,2.1,-25.4,-15.2,-1.4
O=C1[C@H](Oc2ccccc2)[C@@H](c2ccncc2)N1c1ccncc1,-0.7,8.1,.,-8.9,.,.
O=C1C=C(Nc2ccc(F)cc2)c2ccccc2C1=O,-8.7,50.0*,0.0,-3.4,-4.5,0.3
O=C(O)c1cc2nccc(-c3ccc(F)cc3)n2n1,-16.6,43.2*,0.9,1.9,-5.3,0.1
Cc1ccc2c(c1)/C(=N/OS(=O)(=O)c1ccccc1)CCS2,-5.8,13.1,0.2,-9.5,1.2,0.1
CC(C)(C)[C@@H]1COC(=O)[C@@H](Cc2ccc(F)cc2)C/C=C\C[C@H](CC(=O)N(CCO)Cc2ccccc2)C(=O)N1,-35.5,4.6,0.3,-12.6,-7.6,-0.6
Cc1cc(C(=O)OCC(=O)NC(C)c2ccc(F)cc2)c(C)o1 (stereo not given),-4.7,-1.0,4.0,-19.8,-7.3,0.5
CCN(CC)S(=O)(=O)c1cc(NC(=O)CCn2[nH]c(=O)ccc2=O)ccc1C,-7.9,2.7,0.2,-4.7,-5.6,0.3
Cc1sc2ncnc(N3CCC(C(=O)NNC(=O)c4ccccc4Cl)CC3)c2c1C,-15.6,8.2,5.8,-8.3,-7.2,1.8
Cc1cccc(OCC(=O)NC(C)C(=O)N/N=C/c2c(OCc3ccccc3)ccc3ccccc23)c1 (stereo not given),2.5,43.2*,1.5,-6.4,-7.0,1.9
CCN(CC(=O)NCc1ccc(Cl)cc1)C(=O)c1sccc1C,-17.2,20.6,1.7,-16.4,5.6,0.8
CCC(=O)Nc1ccc(NC(=O)c2ccc3ccccc3c2)cc1,-10.1,15.1,0.5,2.9,3.0,0.6
O=c1c2cccc3c2c(nn1CN1CCOCC1)-c1ccccc1-3,-0.2,71.1*,-0.9,-12.0,1.7,-1.6
SMILES,OX1R antag-1,OX1R antag-2,V1R ag counter,CHO parental Ca,OXTR potentiator,OXTR agonist
O=C(c1ccc(CNS(=O)(=O)c2cccc(Cl)c2)cc1)N1CCCCC1,-11.5,28.0,10.8,4.1,-6.4,2.6
CCc1ccc(S(=O)(=O)/N=C2/C=C(Sc3ncn[nH]3)C(=O)c3ccccc32)cc1,-13.5,67.5*,0.9,-12.2,-1.6,-1.2
Cc1ccc(-c2nc(C(=O)NCC3CCCO3)cc3c2[nH]c2ccccc23)cc1 (stereo not given),-15.0,50.1*,0.0,-5.4,-2.0,-0.9
CCc1nc(Nc2ccccc2F)c2oc3ccccc3c2n1,-30.5,44.1*,-1.3,-30.1,2.0,-2.4
O=c1[nH]c(=S)[nH]c2nc(-c3ccccc3)cnc12,-11.3,63.2*,-0.2,-4.4,-0.6,-2.4
CCOC(=O)c1sc(NC(=O)CN2C(=O)NC3(CCCCCCC3)C2=O)c(C(=O)OCC)c1C,-10.7,0.7,-0.1,-11.7,4.9,0.3
O=C(/C=C/c1ccc(N2CCC(c3ccccc3)=N2)cc1)c1ccccc1,79.5*,7.5,107.8*,73.1*,-14.7,74.9*
CCOc1cc(/C=C\c2nc(O)c([N+](=O)[O-])c(=O)[nH]2)ccc1OC(C)C,-9.1,14.6,0.7,-2.2,-3.0,0.9
CCc1ccc2[nH]c(=O)c(C3C(C#N)=C(N)Oc4c3ccc3cccnc43)cc2c1 (stereo not given),-21.8,10.9,-0.5,-12.6,1.9,-1.5
c1csc(-c2cn3ccc4ccccc4c3n2)c1,-4.3,74.5*,-1.4,-13.0,-3.8,-3.5
COC(=O)c1cn(NC(=O)Cc2cccc(C(F)(F)F)c2)c(=O)c2ccccc12,-8.1,76.4*,-0.2,1.5,0.9,-1.5
O=C(NC1=C(NC2CCS(=O)(=O)C2)C(=O)c2ccccc2C1=O)c1ccccc1 (stereo not given),-10.6,72.9*,-1.6,-28.4,5.8,-2.4
Cc1ccc2oc(C(=O)N3CCN(CC(=O)NC(C)C)CC3)c(C)c2c1,-22.8,9.8,0.7,-31.4,-6.2,-1.7
O=C(NCc1ccccn1)c1ccc([N+](=O)[O-])cc1,-14.2,30.6,-0.2,-5.6,-2.9,0.2
CC(Cc1cccs1)NC(=O)Nc1ccc(Cl)c(Cl)c1 (stereo not given),47.4*,49.0*,4.5,62.7*,-18.2,4.9
Cc1ccnc(Sc2ccc([N+](=O)[O-])cc2[N+](=O)[O-])n1,-8.6,67.5*,-1.1,-0.4,-11.4,-1.4
CC(=O)c1cccc(NS(=O)(=O)c2ccc(C(=O)Nc3ccccc3)cc2)c1,70.1*,74.2*,14.7,71.5*,-17.6,16.7
CC(C)NC(=O)NC(=O)CSc1nnc(COc2ccccc2F)n1C(C)C1CC2CCC1C2 (stereo not given),4.9,0.2,0.5,69.7*,-10.5,-1.5
COc1ccc(CCn2c(=N)c(C(=O)NCC3CCCO3)cc3c(=O)n4cccc(C)c4nc32)cc1 (stereo not given),-38.0,35.0*,2.7,-16.7,-8.1,2.1
Cc1cccn2cc(-c3cc4ccccc4oc3=O)nc12,0.9,9.9,0.4,1.4,-4.7,0.4
Cn1cccc1/C=C(\C#N)c1ccccc1,-9.7,5.3,-1.3,-7.6,-0.5,-2.2

# Bioassay records: PubChem BioAssay, The Scripps Research Institute Molecular Screening Center
